From PubChem BioAssay
This is a sample that favours compounds with a hit; in the whole collection about 4.5% have one here.
CHO parental Ca – counter-screen: ATP calcium response change in parental CHO cells | inhibition, % at 5.6 µM | parental CHO-K1, ATP-induced calcium, Fluo-8 fluorescence | 330,000 compounds, 0.63% hits;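 active = inhibition above that plate's mean sample inhibition plus 3 SD, cut at about 26% in these data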
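Test system: untransfected parental CHO cell line; also added: ATP stimulus; dosing: 5.6 µM, single dose; signal: calcium-sensitive Fluo-8 fluorescence; measure: percent inhibition of ATP-evoked calcium rise, normalized to controls; benchmarks: low control ATP plus DMSO, high control DMSO only; replication: one well per compound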
OX1R antag-1 – antagonists of human orexin 1 receptor (OX1R). O43613. 330,000 compounds, 1.8% hits. inhibition, % at 6.6 µM. OX1R-expressing cells, FRET antagonist read-out; in the data active = inhibition mostly above about 38%, no sharp cut-off; inactive = mostly below about 40%
TAAR1 ag – agonists of human TAAR1; AID 624467; Q96RJ0; CHO RD-HGA16 TAAR1, Fluo-8 calcium fluorescence; vehicle wells 0%, saturating PEA agonist 100%; 360,000 compounds, 0.99% hits; activation, % at 3 µM;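 active = activation above the mean activation of all test compounds in the run plus 3 SD, cut at about 38% in these data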
Target sequence (Q96RJ0 whole entry, looked up): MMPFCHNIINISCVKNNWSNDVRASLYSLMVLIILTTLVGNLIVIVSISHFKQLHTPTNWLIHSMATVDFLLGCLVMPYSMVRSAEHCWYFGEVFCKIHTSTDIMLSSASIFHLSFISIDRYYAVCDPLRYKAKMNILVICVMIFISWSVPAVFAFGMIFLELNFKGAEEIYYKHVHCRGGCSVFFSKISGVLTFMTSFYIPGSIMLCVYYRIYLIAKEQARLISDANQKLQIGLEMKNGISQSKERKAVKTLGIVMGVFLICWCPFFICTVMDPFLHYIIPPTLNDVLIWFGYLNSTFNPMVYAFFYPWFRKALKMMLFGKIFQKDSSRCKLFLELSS
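Test system: RD-HGA16 (CHO) cells co-expressing Gα16 and hTAAR1 / Benchmarks: DMSO vehicle as 0%, PEA at EC100 as 100% / Repeats: no replicates (n 1) / Measure: % activation from peak over basal fluorescence ratio, DMSO-to-PEA scaled / Timing: 17-24 h plating, Fluo-8 75 min 37 °C, 30 min RT / Technique: kinetic Fluo-8 calcium fluorescence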
OX1R antag-2 – antagonists of human orexin 1 receptor. CHO/OX1R cells, Fluo-8 calcium fluorescence, orexin A. O43613. 330,000 compounds, 0.43% hits. AID 434989. inhibition, % at 5 µM;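 active = inhibition above its plate's threshold, mean inhibition of all tested compounds on the plate plus 3 SD, cut at about 37% in these data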
GPR7 antag – blocks human GPR7 receptor signaling. AID 1861. 290,000 compounds, 1.1% hits. inhibition, % at 4.4 µM. P48145. GPR7-expressing cells, fluorescence antagonist assay; in the data active = inhibition above about 16%, passing the limit was not always enough;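 also: cells stimulated with the agonist NPW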
Target sequence (P48145 whole entry, looked up): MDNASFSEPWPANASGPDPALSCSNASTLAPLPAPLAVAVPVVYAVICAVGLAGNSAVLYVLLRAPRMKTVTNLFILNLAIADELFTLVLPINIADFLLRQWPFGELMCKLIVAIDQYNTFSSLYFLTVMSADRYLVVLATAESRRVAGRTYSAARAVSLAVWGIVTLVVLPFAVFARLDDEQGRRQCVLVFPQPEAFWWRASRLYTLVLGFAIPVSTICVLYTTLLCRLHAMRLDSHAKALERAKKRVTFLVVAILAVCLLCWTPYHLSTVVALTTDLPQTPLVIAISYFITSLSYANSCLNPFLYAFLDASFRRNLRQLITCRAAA
TAAR1 antag – antagonists of human TAAR1; CHO RD-HGA16 TAAR1, Fluo-8 calcium fluorescence, antagonist; inhibition, % at 3 µM; Q96RJ0; 360,000 compounds, 1.5% hits;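 active = inhibition above a per-plate cutoff, the mean inhibition of test compounds on that plate plus 3 SD, cut at about 49% in these data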
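Assay system: CHO-derived RD-HGA16 cells stably expressing human TAAR1 plus Gα16. Timing: 140 s kinetic read after compound, 140 s after agonist. Technique: kinetic Fluo-8 calcium fluorescence measurement. Measure: % inhibition of agonist calcium response.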
TAAR1 ag confirm – human TAAR1 agonism, confirmed | shares compounds with TAAR1 ag | CHO RD-HGA16 TAAR1, Fluo-8 calcium fluorescence; scaled: DMSO 0%, maximal phenethylamine 100% | activation, % at 3 µM | 2,400 compounds, 82% hits | AID 651783;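 active = activation above a cutoff set at the run's mean compound activation plus 3 SD, cut at about 39% in these data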
Ga16 ag counter – nonselective agonist in parental cells, TAAR1 agonist counter-screen. shares compounds with TAAR1 ag. CHO-Ga16 parental, Fluo-8 calcium fluorescence; normalized to maximal ATP response, DMSO zero. activation, % at 3 µM. 2,400 compounds, 50% hits;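 active = activation above the run cutoff, the mean activation over all tested wells plus 3 SD, cut at about 12% in these data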
TAAR1 desens – human TAAR1 agonist that also desensitizes the receptor; inhibition, % at 3 µM; 2,400 compounds, 46% hits; AID 651951; CHO RD-HGA16 hTAAR1, Fluo-8 calcium, beta-PEA response inhibition; shares compounds with TAAR1 ag;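 active = inhibition above the run cutoff, the mean inhibition of all test compounds plus 3 SD, cut at about 49% in these data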;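 also: beta-PEA stimulus applied at its EC80; loss of beta-PEA calcium signal after compound pretreatment read as receptor desensitization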
Ga16 antag count – nonselective Ga16 antagonist in TAAR1 agonist counter-screen; 2,400 compounds, 39% hits; shares compounds with TAAR1 ag; CHO-Ga16 ATP-induced calcium, Fluo-8 fluorescence; inhibition, % at 3 µM;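 active = inhibition above the plate's mean compound inhibition plus 3 SD, computed per plate, cut at about 22% in these data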
Hits are given with their value; n = inactive; x = no result shown.

SMILES	CHO parental Ca	OX1R antag-1	TAAR1 ag	OX1R antag-2	GPR7 antag	TAAR1 antag	TAAR1 ag confirm	Ga16 ag counter	TAAR1 desens	Ga16 antag count
C/C(=N\NC(=O)c1c(Cl)c(C)nn1C)c1ccc(NC(=O)c2ccncc2)cc1	n	n	n	n	n	n	x	x	x	x
O=C(COc1ccc(Cl)cc1Cl)Nc1ccc(CN2CCCCC2)cc1	n	n	51	n	n	n	84	40	n	27
COCCNC(=O)c1ccc(-c2ccc(OC)cc2C)c2ccoc12	x	x	n	x	x	n	x	x	x	x
COC(=O)C1=NN(C(=O)c2cccc(Br)c2)C(O)(c2ccc(Cl)cc2)C1 (stereo not drawn)	n	50	93	n	n	71	95	67	76	62
COc1cccc(CNS(=O)(=O)c2ccc3c(c2)CCN3C(=O)C2CC2)c1	n	n	n	n	n	n	x	x	x	x
Cc1oc(=O)c(NC(=O)c2cccc(Cl)c2)cc1C(=O)c1ccccc1	n	n	55	n	n	n	n	n	n	31
CC1CCCC/C1=N\NC(=S)NCCc1ccccc1 (stereo not drawn)	n	n	56.5	n	n	n	44.6	n	n	n
Cc1ccc(N2C(=O)c3ccc(C(=O)N4CCN(Cc5ccccc5)CC4)cc3C2=O)cc1	n	n	87	n	n	81	94	49	97	74
COc1ccc2ccccc2c1/C=N/NC(=O)c1cccc(Br)c1	n	n	n	n	n	n	x	x	x	x
O=c1c(O)c(-c2cccs2)oc2ccc(Cl)cc12	70.5	n	291.8	91.6	23.9	110.0	151.8	151.5	89.0	84.7
COc1ccccc1-c1cc2nc(NCCc3ccncc3)ccn2n1	x	x	n	x	x	n	x	x	x	x
Cc1cc(C(F)F)n2ncc(C(=O)NCc3ccccc3)c2n1	n	n	n	n	n	n	x	x	x	x
O=C1NC(Cc2ccccc2)c2nc3ccc(Cl)cc3c(=O)n2-c2cc3ccccc3cc21 (stereo not drawn)	x	x	n	x	x	n	x	x	x	x
CNc1cccc(-c2c(OC)cccc2OC)n1	x	x	n	x	x	n	x	x	x	x
O=C(O)C1CCCCC1C(=O)NCCCCc1ccccc1 (stereo not drawn)	n	n	45.0	n	n	n	55.9	n	n	n
CCCn1c(=N)n(CC(O)COc2ccc(C)cc2)c2ccccc21 (stereo not drawn)	n	n	n	n	n	n	x	x	x	x
COC(=O)C1=C(C)N(C)C(=NCc2ccc3c(c2)OCO3)NC1c1cccc(Cl)c1 (stereo not drawn)	x	x	n	x	x	n	x	x	x	x
Cc1cc(C(=O)COC(=O)c2ccc(NC(=O)CC#N)cc2)c(C)n1CCc1ccc(F)cc1	n	n	55	n	x	n	82	n	77	30
CCC(c1nnnn1-c1c(C)cccc1C)N1CCCN(Cc2ccc(F)cc2)CC1 (stereo not drawn)	x	x	n	x	x	n	x	x	x	x
CCn1c(=O)c(C(=O)Nc2ncccc2C)c(O)c2ccccc21	n	n	59	n	n	n	n	12	n	n
CC(C)CC(N)c1csc(NC(=O)C(c2ccccc2)c2ccccc2)n1 (stereo not drawn)	x	x	74.9	x	x	66.2	75.2	33.6	72.7	50.1
CC(=O)O[C@@H]1C[C@@]2(C)[C@@H](CC[C@H]2[C@@H](C)/C=C\CC(C)C)C2=C[C@@H](O)[C@@]3(O)C[C@@H](O)[C@H](O)C[C@]3(CO)[C@]21O	x	x	116.0	x	x	96.7	n	15.8	n	27.8
CCOC(=O)C1(CC2CCCCO2)CCN(Cc2cc3ccccc3[nH]2)CC1 (stereo not drawn)	36.3	n	148.6	52.5	95.6	104.8	113.8	97.9	103.8	95.2
Cc1cccc(S(=O)(=O)NC(=O)C2(C)CCN2C(=O)c2ccccc2)c1 (stereo not drawn)	x	x	n	x	x	n	x	x	x	x
COc1cccc(C2=CC(c3ccc(C)cc3)n3ncnc3N2)c1 (stereo not drawn)	n	n	x	n	n	x	x	x	x	x
SMILES	CHO parental Ca	OX1R antag-1	TAAR1 ag	OX1R antag-2	GPR7 antag	TAAR1 antag	TAAR1 ag confirm	Ga16 ag counter	TAAR1 desens	Ga16 antag count
COc1ccc(C(=O)NC(=S)NNC(=O)c2ccccc2O)cc1	n	n	80	n	n	n	57	55	n	27
CN(CC(=O)Nc1ccccc1Cl)C(=O)COC(=O)C1=COCCO1	n	n	n	n	x	n	x	x	x	x
COC(=O)c1cc2c(c3c4ccccc4n(S(C)(=O)=O)c13)C(=O)N(Cc1ccccc1)C2	x	x	n	x	x	n	x	x	x	x
CN(C[C@@H](Cc1cccc2ccccc12)N(C[C@H](Cc1ccccc1)N(CCc1ccccc1)N=O)N=O)N=O	n	n	50.9	n	n	n	76.5	n	n	n
COc1ccc(/C=N/NC(=O)c2nnn(-c3nonc3N)c2-c2cccc(OC)c2)cc1	n	n	149.3	n	n	74.8	120.9	86.5	72.0	32.2
COc1cccc2c1C(=O)c1c(O)c3c(c(O)c1C2=O)C[C@@](O)(C(=O)CO)C[C@@H]3OC1CC(N)C(O)C(C)O1 (stereo partly drawn)	x	x	n	x	x	n	x	x	x	x
COc1ccccc1CCNC(=O)CCn1nc(C)c2c(C)n(-c3ccccc3)nc2c1=O	n	n	58	n	n	n	71	n	n	n
CC(C)N(Cc1ccccc1)C(=O)C1CCCN(c2ncnc3c2nc2n3CCCCC2)C1 (stereo not drawn)	n	n	n	n	n	n	x	x	x	x
C[C@H]1COc2cccc(NCCO)c2S(=O)(=O)N1	x	x	n	x	x	n	x	x	x	x
N#Cc1nc(-c2ccco2)oc1N1CCc2ccccc2C1	n	n	73	n	n	n	45	n	n	n
COc1cc(C(=O)NCC(c2cccs2)N2CCOCC2)ccc1OCc1ccccc1 (stereo not drawn)	x	x	n	x	x	n	x	x	x	x
COc1ccc(-c2cn(Cc3ccc4c(c3)C(=O)c3ccccc3C4=O)nn2)cc1	n	n	n	n	n	n	x	x	x	x
Cn1c(=O)c(C(=O)NNC(=O)c2ccccc2F)c(O)c2ccccc21	n	n	48	n	n	n	60	43	n	22
Cc1cccc(CN2[C@H](COC(=O)Nc3ccccc3)C=CS2(=O)=O)c1	x	x	n	x	x	n	x	x	x	x
COc1ccc(S(=O)(=O)N2CCC(C(=O)N3CCc4ccccc4C3)CC2)cc1C	n	n	52.1	n	n	n	76.5	n	n	n
Cc1[nH]c2ccccc2c1C(=O)c1c(N)[nH]c(C(=O)c2ccccc2)c1-c1ccc(Cl)cc1	x	x	n	x	x	n	x	x	x	x
COc1ccc(S(=O)(=O)N2CCC[C@H]2C(=O)N2CCC[C@H]2C(=O)NCc2ccc(F)cc2F)cc1C	x	x	n	x	x	n	x	x	x	x
